This passage reports Activity results from ChEMBL document CHEMBL4765399, “Design, synthesis, and biological evaluation of 5-((8-methoxy-2-methylquinolin-4-yl)amino)-1H-indole-2-carbohydrazide derivatives as novel Nur77 modulators” (Eur J Med Chem, 2020).

The subject of test [1] is HepG2. The test can be described thus: Upregulation of Nur77 expression in human HepG2 cells incubated for 6 hrs by Western blot analysis. The test is classed as functional, cell-based. Conditions: dose 0.5-2 µM. Summed up:
(§1)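 HepG2, QGY-7703 and SMMC-7721 cells treated with the indicated concentrations for 6 h. HepG2 also given 2.0 µM over a time course. Lysis in RIPA with protease and phosphatase inhibitors; 40-80 µg protein by SDS-PAGE, nitrocellulose transfer. Membranes blocked with 5% milk, primary antibody overnight, HRP secondary, chemiluminescence. GAPDH as loading control.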

In test [2] the test system is HepG2. The test can be described thus: Upregulation of Nur77 expression in human HepG2 cells at 2 uM incubated for 6 hrs by Western blot analysis. In kind it is functional, cell-based. In a few lines:
as §1

Test [3] deals with HepG2. The test can be described thus: Antiproliferative activity against human HepG2 cells assessed as reduction in cell viability at 2 uM by MTT assay. The test is classed as functional, cell-based. To be noted: time 12-48 hrs, TDE = time-dependent effect. In a few lines:
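Cells treated with 2.0 µM over a time course; viability read by MTT. HepG2, SMMC-7721 kept in DMEM, QGY-7703 in RPMI 1640, with 10% FBS at 37 °C and 5% CO2.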

A further test has as its system SMMC-7721. The test is described as follows: Induction of autophagy in human SMMC-7721 cells assessed as increase in Beclin 1 expression measured at 12 hrs by Western blot analysis. Conditions: dose 0.5-2 µM. In kind it is functional, cell-based. In a few lines:
(§2)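 HepG2, QGY-7703 and SMMC-7721 treated with graded concentrations for 12 h. Lysed in RIPA with inhibitors; 40-80 µg protein separated by SDS-PAGE, blotted to nitrocellulose, blocked 1 h in 5% milk, primary antibodies overnight (LC3, Beclin1, Bip, CHOP, TRB3), HRP secondaries, chemiluminescence.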

For test [4], the system named is HepG2. The test is described as follows: Induction of autophagy in Nur77 knockout human HepG2 cells assessed as increase in Beclin 1 expression at 2 uM measured after 6 to 12 hrs by Western blot analysis. In kind it is functional, cell-based. Conditions: time 6-12 hrs. Summed up:
(§3)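 Scrambled-control and shNur77 HepG2 given DMSO or 2.0 µM for 6 or 12 h; immunoblotting of RIPA lysates for LC3, Beclin1 and Nur77 after SDS-PAGE and nitrocellulose transfer, chemiluminescent detection.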

Test [5] concerns HepG2. The test can be described thus: Induction of autophagy in Nur77 knockout human HepG2 cells assessed as increase in LC3-II expression at 2 uM measured after 6 to 12 hrs by Western blot analysis. The test is classed as functional, cell-based. Conditions: time 6-12 hrs. In a few lines: as §3
The subject of test [6] is HepG2. The test can be described thus: Induction of endoplasmic reticulum stress in human HepG2 cells assessed as increase in TRB3 protein expression incubated for 12 hrs by Western blot analysis. In kind it is functional, cell-based. To be noted: dose 0.5-2 µM. Summed up: as §2
The subject of test [7] is HepG2. The test can be described thus: Induction of endoplasmic reticulum stress in Nur77 […] human HepG2 cells assessed as CHOP protein expression at 2 uM incubated for 6 to 12 hrs by Western blot analysis. In kind it is functional, cell-based. To be noted: time 6-12 hrs. Summed up: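 HepG2 and shNur77 HepG2 exposed to DMSO or 2.0 µM for 6 and 12 h; lysates immunoblotted for TRB3, Bip, CHOP and Nur77 (SDS-PAGE, nitrocellulose, overnight primary antibodies, HRP secondary, chemiluminescence).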

In test [8] the test system is HepG2. The test can be described thus: Induction of autophagy in human HepG2 cells assessed as LC3-II expression at 2 uM pretreated with ER stress inhibitor, 4-PBA for 2 hrs followed by incubation with compound for 12 hrs by Western blot analysis. The test is classed as functional, cell-based. In a few lines:
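HepG2 grown to confluence, pretreated 2 h with 2 mM 4-PBA, then exposed to test compound for a further 12 h; Western blot for PARP, cleaved caspase-3/-9, Bcl-2, Bax, Bip, EIF2a, TRB3 and LC3.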

Test [9] has as its system HepG2. The test can be described thus: Induction of apoptosis in human HepG2 cells assessed as Bax/Bcl-2 ratio at 2 uM pretreated with ER stress inhibitor, 4-PBA for 2 hrs followed by incubation with compound for 12 hrs by Western blot analysis. In kind it is functional, cell-based.
In test [10] the test system is HepG2. The test is described as follows: Antitumor activity against human HepG2 cells xenografted in BALB/c mouse assessed as induction of autophagy by measuring increase in Beclin1 level in tumor tissue at 10 to 20 mg/kg/day, ip administered for 15 days by immunohistochemical analysis. The test is classed as functional, organism-based. To be noted: dose 10-20 mg/kg/day, time 15.0 day. Summed up: (§4)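 HepG2 cells (5×10^6) injected subcutaneously into flanks of 4-week-old male Balb/c nude mice. At about 100 mm³, 15 mice were randomized to vehicle, 10 or 20 mg/kg i.p. once daily for 15 days. Tumors were then excised for immunostaining of paraffin sections (5 μm) or for western blot.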

The test system of test [11] is HepG2. The test is described as follows: Antitumor activity against human HepG2 cells xenografted in BALB/c mouse assessed as induction of ER stress by measuring increase in TRB3 level in tumor tissue at 10 to 20 mg/kg/day, ip administered for 15 days by immunohistochemical analysis. The test is classed as functional, organism-based. To be noted: dose 10-20 mg/kg/day, time 15.0 day. Summed up: as §4

Test [12] concerns HepG2. The test is described as follows: Antitumor activity against human HepG2 cells xenografted in BALB/c mouse assessed as induction of ER stress by measuring increase in bip level in tumor tissue at 10 to 20 mg/kg/day, ip administered for 15 days by immunohistochemical analysis. The test is classed as functional, organism-based. To be noted: dose 10-20 mg/kg/day, time 15.0 day. In a few lines:
as §4

Test [13] deals with Nuclear receptor subfamily 4immunitygroup A member 1 (Homo sapiens, UniProt P22736). The test is described as follows: Modulation of Nur77 in human HepG2 cells assessed as induction of Nur77 translocation into cytoplasm from nucleus by measuring decrease in protein expression in nucleus at 2 uM by western blot analysis. In kind it is subcellular. To be noted: filed as modulator, time 1-8 hrs, TDE = time-dependent effect. Summed up:
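HepG2 given 2.0 µM for set times; cells swollen 10 min on ice in HEPES/NaCl/EDTA/CaCl2/MgCl2 buffer, 0.1% NP40 added, spun 15000 rpm 3 min at 4 °C giving cytoplasmic supernatant; pellet extracted in RIPA. Fractions blotted for Nur77, with PARP (nuclear) and tubulin (cytoplasmic) as loading controls.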

Test [14] relates to HepG2. The test can be described thus: Induction of apoptosis in human HepG2 cells assessed as late apoptotic cells at 1 uM incubated for 12 hrs by Annexin V-FITC/PI staining based flow cytometry (reference value: 1.1%). The test is classed as functional.
In test [15] the test system is HepG2. The test is described as follows: Disruption of mitochondrial membrane potential in human HepG2 cells transfected with shNur77 assessed as red fluorescence intensity at 2 uM incubated for 12 hrs by JC-1 staining based flow cytometry (reference value: 21319 units). In kind it is functional.
The subject of test [16] is HepG2. The test can be described thus: Induction of apoptosis in human HepG2 cells assessed as increase in cleaved PARP level pretreated with nuclear export inhibitor, LMB followed by incubation with compound for 12 hrs by western blot analysis. The test is classed as functional, cell-based.
Test [17] deals with HepG2. The test can be described thus: Upregulation of Nur77 expression in human HepG2 cells pretreated with nuclear export inhibitor, LMB followed by incubation with compound for 12 hrs by western blot analysis. In kind it is functional, cell-based.
For test [18], the system named is HepG2. The test can be described thus: Induction of autophagy in human HepG2 cells assessed as p62 degradation by western blot analysis. In kind it is functional, cell-based.
The test system of test [19] is HepG2. The test can be described thus: Antitumor activity against human HepG2 cells xenografted in BALB/c mouse assessed as reduction in PCNA expression in tumor tissue at 10 to 20 mg/kg/day, ip for 15 days by immunocytochemistry staining. The test is classed as functional, organism-based. To be noted: dose 10-20 mg/kg/day, time 15.0 day. In a few lines: as §4
Test [20] has as its system HepG2. The test is described as follows: Antitumor activity against human HepG2 cells xenografted in BALB/c mouse assessed as reduction in PCNA expression in tumor tissue at 10 to 20 mg/kg/day, ip for 15 days by western blot analysis. In kind it is functional, organism-based. To be noted: dose 10-20 mg/kg/day, time 15.0 day. Summed up: as §4
For test [21], the system named is HepG2. The test is described as follows: Induction of apoptosis in human HepG2 cells assessed as increase in PARP cleavage at 2 uM measured after 12 hrs by Western blot analysis.

Active and inactive are the calls of the source. No cut-off for these calls is given here.

Chain of Nuclear receptor subfamily 4immunitygroup A member 1 (P22736 whole entry): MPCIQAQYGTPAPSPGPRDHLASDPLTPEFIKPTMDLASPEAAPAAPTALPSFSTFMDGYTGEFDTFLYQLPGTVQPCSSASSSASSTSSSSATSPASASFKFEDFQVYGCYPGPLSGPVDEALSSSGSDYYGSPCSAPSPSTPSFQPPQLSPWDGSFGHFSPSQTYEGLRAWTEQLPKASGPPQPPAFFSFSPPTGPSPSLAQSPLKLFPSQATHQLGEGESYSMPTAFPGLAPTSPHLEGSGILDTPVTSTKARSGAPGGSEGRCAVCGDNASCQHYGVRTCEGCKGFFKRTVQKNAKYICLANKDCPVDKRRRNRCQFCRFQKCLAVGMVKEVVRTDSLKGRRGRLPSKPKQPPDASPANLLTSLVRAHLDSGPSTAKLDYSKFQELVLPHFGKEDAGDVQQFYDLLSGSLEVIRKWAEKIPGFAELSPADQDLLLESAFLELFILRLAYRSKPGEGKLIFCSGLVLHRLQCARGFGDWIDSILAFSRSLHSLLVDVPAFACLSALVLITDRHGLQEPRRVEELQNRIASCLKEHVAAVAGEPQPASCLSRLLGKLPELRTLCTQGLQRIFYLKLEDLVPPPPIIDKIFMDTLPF

As for `COc1cccc2c(Nc3ccc4[nH]c(C(=O)N/N=C/c5ccc(SC)cc5)cc4c3)cc(C)nc12`, the Activity result was “Dose-dependent effect” in the test on HepG2 [1]; “Tde” in the test on HepG2 [3]; “Dose-dependent effect” in the test with SMMC-7721; “Dose-dependent effect” in the test with HepG2 [6]; “Tde” in test [13]; 16.1% in the test on HepG2 [14]. The Activity in the test with HepG2 [15] worked out at 18938 U. The outcome in the test with HepG2 [2], in the test with HepG2 [4], with HepG2 [10], in the test on HepG2 [11], with HepG2 [12] and in the test with HepG2 [17] was Active. Further, the result in the test with HepG2 [19], in the test on HepG2 [20] and in the test with HepG2 [21] was Active. The result in the test on HepG2 [5], in the test with HepG2 [7], in the test with HepG2 [8], in the test with HepG2 [9], in the test on HepG2 [16] and in the test with HepG2 [18] was inactive.
